Consider six molecules from ChEMBL document CHEMBL4330179, “De Novo Discovery of Nonstandard Macrocyclic Peptides as Noncompetitive Inhibitors of the Zika Virus NS2B-NS3 Protease” (ACS Med Chem Lett, 2019).

Data set [1] concerns the target T1, Nonstructural protein 3 (Zika virus, UniProt A0A024AXB9). Nature of the data set: Non-competitive inhibition of C-terminal His6-tagged linked Zika virus NS2B-NS3 protease domain expressed in Escherichia coli Bl21(DE3) using Bz-Nle-Lys-Lys-Arg-AMC as substrate after 30 mins by Cornish-Bowden plot analysis. The method, boiled down: (§1)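 Fluorogenic substrate Bz-Nle-Lys-Lys-Arg-AMC against linked gZiPro, run at four substrate concentrations across a range of inhibitor concentrations. Ki comes from nonlinear least-squares fits to a noncompetitive inhibition model, and the mode is checked on Cornish–Bowden plots.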

Data set [2] deals with T1, Nonstructural protein 3. Put plainly: Inhibition of C-terminal His6-tagged linked Zika virus NS2B-NS3 protease domain expressed in Escherichia coli Bl21(DE3) using Bz-Nle-Lys-Lys-Arg-AMC as substrate after 30 mins by fluorophotometric method. Put shortly: as §1
The target of data set [3] is T1, Nonstructural protein 3. Nature of the data set: Binding affinity to C-terminal His6-tagged linked Zika virus NS2B-NS3 protease domain by SPR analysis. Put shortly: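 Dissociation constants measured by surface plasmon resonance, with the linked Zika NS2B-NS3 protease (gZiPro) immobilized on the chip.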
Data set [4] concerns the target T1, Nonstructural protein 3. Put plainly: Inhibition of C-terminal His6-tagged unlinked Zika virus NS2B-NS3 protease domain expressed in Escherichia coli Bl21(DE3) using Bz-Nle-Lys-Lys-Arg-AMC as substrate after 30 mins by fluorophotometric method. The method, boiled down:
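Unlinked Zika NS2B-NS3 protease at 0.5 nM with Bz-Nle-Lys-Lys-Arg-AMC substrate.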

Data set [5] deals with Genome polyprotein (dengue virus type 2, UniProt P29990). Nature of the data set: Inhibition of C-terminal His6-tagged linked Dengue virus serotype 2 NS2B-NS3 protease domain expressed in Escherichia coli Bl21(DE3) preincubated for 15 mins followed by Abz-Nle-Lys-Arg-Arg-Ser-3-(NO2)Tyr substrate addition and measured for 15 mins by fluorescence method. Put shortly:
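DENV-2 NS2B-NS3 protease used at 100 nM against the FRET substrate Abz-Nle-Lys-Arg-Arg-Ser-3-(NO2)Tyr. IC50 values were calculated for a substrate concentration of 50 μM.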

Data set [6] concerns the target Genome polyprotein (West Nile virus, UniProt P06935). Nature of the data set: Inhibition of C-terminal His6-tagged linked West Nile virus NS2B-NS3 protease domain expressed in Escherichia coli Bl21(DE3) preincubated for 15 mins followed by AbzGly-Leu-Lys-Arg-Gly-Gly-3-(NO2)Tyr substrate addition and measured for 15 mins by fluorescence method. Put shortly:
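West Nile virus NS2B-NS3 protease at 150 nM with internally quenched substrate Abz-Gly-Leu-Lys-Arg-Gly-Gly-3-(NO2)Tyr. IC50 is calculated for 50 μM substrate.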

The target of data set [7] is T2, Nonstructural protein 3 (Zika virus) (UniProt A0A024AXB9). Put plainly: Competitive inhibition of C-terminal His6-tagged linked Zika virus NS2B-NS3 protease domain expressed in Escherichia coli Bl21(DE3) using Bz-Nle-Lys-Lys-Arg-AMC as substrate after 30 mins by Cornish-Bowden plot analysis.
Data set [8] can be described thus: Selectivity index, ratio of IC50 for C-terminal His6-tagged linked Dengue virus serotype 2 NS2B-NS3 protease domain expressed in Escherichia coli Bl21(DE3) to Ki for non-competitive inhibition of C-terminal His6-tagged linked Zika virus NS2B-NS3 protease domain expressed in Escherichia coli Bl21(DE3).
A short description of data set [9]: Selectivity index, ratio of IC50 for C-terminal His6-tagged linked West Nile virus NS2B-NS3 protease domain expressed in Escherichia coli Bl21(DE3) to Ki for non-competitive inhibition of C-terminal His6-tagged linked Zika virus NS2B-NS3 protease domain expressed in Escherichia coli Bl21(DE3).
The target of data set [10] is Prothrombin (Homo sapiens) (UniProt P00734). Put plainly: Inhibition of thrombin (unknown origin) at 25 uM using Boc-Val-Pro-Arg-AMC as substrate preincubated for 15 mins followed by substrate addition and measured for 10 mins by fluorescence assay. Put shortly:
(§2)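 Serine protease counter-screens (thrombin, trypsin), tested up to a highest concentration of 25 or 50 μM.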

The next data set has as its target Trypsin (Homo sapiens) (UniProt P07477+P07478+P35030). Put plainly: Inhibition of trypsin (unknown origin) at 25 uM using Boc-Val-Pro-Arg-AMC as substrate preincubated for 15 mins followed by substrate addition and measured for 10 mins by fluorescence assay. The class given is protein assay. Put shortly: as §2
The test system of another data set is Huh-7. Nature of the data set: Cytotoxicity against human HuH7 cells assessed as reduction in cell viability up to 12.5 uM after 24 to 48 hrs by CellTiter-Blue assay. The class given is cell-based. Put shortly:
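Huh-7 cells exposed to compounds for 24 h and 48 h. Metabolic activity is read as % reduction relative to nontreated cells, with 80% viability used as the cutoff.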
Background: Resazurin is reduced to fluorescent resorufin, in cell work by metabolically active cells.

Data set [11] deals with T2, Nonstructural protein 3 (Zika virus). Put plainly: Inhibition of C-terminal His6-tagged unlinked Zika virus NS2B-NS3 protease domain expressed in Escherichia coli Bl21(DE3) at 200 to 400 nM using Bz-Nle-Lys-Lys-Arg-AMC as substrate after 30 mins in presence of cn-716 by fluorophotometric method.

Active and inactive are the calls of the source. Positions of bridges follow the written chain, without caps; N, C: chain ends. Non-standard residues stand in square brackets, D forms with d. Residues, ends and D or L forms follow the SMILES beside them. NMeY = CN[C@@H](Cc1ccc(O)cc1)C(=O)O; NMeF = CN[C@@H](Cc1ccccc1)C(=O)O; NMeS = CN[C@@H](CO)C(=O)O; Sar = CNCC(=O)O

Sequence of Genome polyprotein (West Nile virus, UniProt P06935) (P06935 1371-1501 limits assumed): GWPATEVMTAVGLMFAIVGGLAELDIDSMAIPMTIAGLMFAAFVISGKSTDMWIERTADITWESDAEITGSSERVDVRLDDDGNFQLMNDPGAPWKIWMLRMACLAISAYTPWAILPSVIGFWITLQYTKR
Sequence of Genome polyprotein (West Nile virus, UniProt P06935) (P06935 1502-2120 limits assumed): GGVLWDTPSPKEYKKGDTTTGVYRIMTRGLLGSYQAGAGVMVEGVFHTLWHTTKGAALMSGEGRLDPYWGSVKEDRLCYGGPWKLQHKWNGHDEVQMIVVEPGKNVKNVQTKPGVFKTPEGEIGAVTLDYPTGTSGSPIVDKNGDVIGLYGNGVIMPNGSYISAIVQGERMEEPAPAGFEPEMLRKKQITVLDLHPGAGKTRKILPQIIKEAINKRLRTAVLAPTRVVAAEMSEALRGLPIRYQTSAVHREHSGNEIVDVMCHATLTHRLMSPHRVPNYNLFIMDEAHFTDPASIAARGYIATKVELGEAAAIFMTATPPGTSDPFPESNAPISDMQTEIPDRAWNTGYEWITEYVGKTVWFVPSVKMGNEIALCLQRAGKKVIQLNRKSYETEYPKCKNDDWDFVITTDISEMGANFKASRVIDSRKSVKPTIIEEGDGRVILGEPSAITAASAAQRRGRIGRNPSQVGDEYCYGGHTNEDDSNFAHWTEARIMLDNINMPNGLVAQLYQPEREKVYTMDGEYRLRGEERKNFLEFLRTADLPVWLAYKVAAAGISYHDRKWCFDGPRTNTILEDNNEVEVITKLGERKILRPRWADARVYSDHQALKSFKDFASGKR
T1 sequence (A0A024AXB9 whole entry, the tested form may be a part): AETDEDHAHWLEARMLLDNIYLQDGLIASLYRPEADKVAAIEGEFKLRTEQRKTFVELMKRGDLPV
T2 sequence (A0A024AXB9 as listed by the source): as the sequence (A0A024AXB9 whole entry, the tested form may be a part) above
Sequence of Genome polyprotein (dengue virus type 2, UniProt P29990) (P29990 1346-1475 limits assumed): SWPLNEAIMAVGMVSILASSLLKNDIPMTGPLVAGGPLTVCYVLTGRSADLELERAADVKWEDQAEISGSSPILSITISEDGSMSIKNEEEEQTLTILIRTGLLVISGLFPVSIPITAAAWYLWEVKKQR
Sequence of Genome polyprotein (dengue virus type 2, UniProt P29990) (P29990 1476-2093 limits assumed): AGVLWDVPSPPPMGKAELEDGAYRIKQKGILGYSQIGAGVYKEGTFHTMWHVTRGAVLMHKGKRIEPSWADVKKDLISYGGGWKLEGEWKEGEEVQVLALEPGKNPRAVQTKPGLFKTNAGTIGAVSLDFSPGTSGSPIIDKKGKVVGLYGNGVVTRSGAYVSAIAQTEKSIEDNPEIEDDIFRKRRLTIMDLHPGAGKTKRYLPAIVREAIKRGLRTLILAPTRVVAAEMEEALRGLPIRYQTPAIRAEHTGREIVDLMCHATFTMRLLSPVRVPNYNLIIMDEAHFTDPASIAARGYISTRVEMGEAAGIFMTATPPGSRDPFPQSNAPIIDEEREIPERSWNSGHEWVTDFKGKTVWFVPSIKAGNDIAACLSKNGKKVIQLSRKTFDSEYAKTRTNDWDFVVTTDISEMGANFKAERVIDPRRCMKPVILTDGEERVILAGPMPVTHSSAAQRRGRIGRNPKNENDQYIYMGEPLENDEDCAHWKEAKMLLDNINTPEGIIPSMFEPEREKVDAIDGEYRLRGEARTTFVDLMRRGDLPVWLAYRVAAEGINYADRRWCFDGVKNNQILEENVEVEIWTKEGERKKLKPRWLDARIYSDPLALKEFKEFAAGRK

For the molecule `CC[C@H](C)[C@@H]1NC(=O)[C@H](C)NC(=O)[C@@H](Cc2ccc(O)cc2)NC(=O)CSC[C@@H](C(N)=O)NC(=O)[C@H](CC(N)=O)NC(=O)[C@H](CC(C)C)N(C)C(=O)[C@H](Cc2ccc(O)cc2)NC(=O)[C@H](CCCCN)NC(=O)[C@H](CC(N)=O)NC(=O)[C@H](Cc2ccc(O)cc2)NC(=O)[C@H](Cc2ccc(OC)cc2)N(C)C(=O)[C@H]([C@@H](C)CC)NC1=O`, the Ki – broadly, a measure of affinity in units of concentration, obtained from inhibition or displacement – on Nonstructural protein 3 [1] came out at 3500 nM. For the same molecule, the IC50 (as a rule, the concentration that gives 50% inhibition) is 7100 nM against Nonstructural protein 3 [2], 3200 nM on Nonstructural protein 3 [4], greater than 20000 nM against Genome polyprotein [5] and greater than 20000 nM at Genome polyprotein [6]. Binding at Nonstructural protein 3 [3] was characterised by a dissociation constant (Kd) of 168 nM. Also, the inhibition entry in [7] is “inactive”.

On Nonstructural protein 3 [1], `CC(C)C[C@@H]1NC(=O)[C@H]([C@@H](C)O)NC(=O)[C@H](Cc2ccc(O)cc2)NC(=O)CSC[C@@H](C(N)=O)NC(=O)[C@H](Cc2ccccc2)NC(=O)[C@H](Cc2ccccc2)NC(=O)[C@H]([C@@H](C)O)NC(=O)CN(C)C(=O)[C@H](CC(N)=O)NC(=O)[C@H](Cc2cnc[nH]2)NC(=O)[C@H](Cc2ccccc2)NC(=O)[C@@H]2CCCN2C1=O` ({CH2CO}-YTLPFHN[Sar]TFFC-NH2; thioether N-12) registered a Ki greater than 100000 nM. Besides, at Nonstructural protein 3 [3], the Kd (usually the equilibrium constant for the complex coming apart) came to 5 nM. Moreover, the IC50 on Nonstructural protein 3 [4] is no less than 50000 nM; against Genome polyprotein [5] it was greater than 20000 nM; on Genome polyprotein [6], greater than 20000 nM. Besides, the inhibition result in [7] was “inactive”.

The molecule `COc1ccc(C[C@H]2C(=O)N[C@@H](Cc3ccccc3)C(=O)N[C@H](C(N)=O)CSCC(=O)N[C@@H](Cc3ccc(O)cc3)C(=O)N[C@@H]([C@@H](C)O)C(=O)N[C@@H](CC(N)=O)C(=O)N[C@@H](Cc3ccccc3)C(=O)N[C@@H](Cc3ccc(O)cc3)C(=O)N[C@@H](CC(C)C)C(=O)N[C@@H](Cc3ccc(O)cc3)C(=O)N3CCC[C@H]3C(=O)N[C@@H](Cc3ccc(O)cc3)C(=O)N2C)cc1` ({CH2CO}-YTNFYLYPY[NMeY](Me)FC-NH2; thioether N-12) showed a Ki on Nonstructural protein 3 [1] of 2000 nM. The IC50 against Nonstructural protein 3 [2] was 3300 nM; on Nonstructural protein 3 [4], 2200 nM; at Genome polyprotein [5] it was greater than 20000 nM; on Genome polyprotein [6] it was greater than 20000 nM. On Nonstructural protein 3 [3], this molecule had a Kd of 8 nM. Also, the Selectivity Index in [8] and in data set [9] was greater than 10 throughout. In addition, the inhibition entry in data set [7] is “inactive”.

For `CC[C@H](C)[C@@H]1NC(=O)[C@H](CC(N)=O)NC(=O)[C@H](C(C)C)NC(=O)[C@H](CC(C)C)NC(=O)[C@H]([C@@H](C)O)NC(=O)[C@H](CC(N)=O)NC(=O)[C@H](Cc2ccc(OC)cc2)N(C)C(=O)[C@H]([C@@H](C)CC)NC(=O)[C@H](CCCCN)NC(=O)[C@H](Cc2c[nH]c3ccccc23)NC(=O)[C@H](Cc2ccc(O)cc2)NC(=O)CSC[C@@H](C(N)=O)NC1=O` ({CH2CO}-YWKI[NMeY](Me)NTLVNIC-NH2; thioether N-12), affinity on Nonstructural protein 3 [1] was put at a Ki of 800 nM. The IC50 on Nonstructural protein 3 [2] was 1320 nM; against Nonstructural protein 3 [4], 1500 nM; against Genome polyprotein [5], greater than 10000 nM; against Genome polyprotein [6], greater than 10000 nM. Besides, the Kd on Nonstructural protein 3 [3] stood at 20 nM. Moreover, the inhibition result (in [10]; on Trypsin (Homo sapiens); in [7]) was “inactive” throughout. Further, the values for the Selectivity Index in [8] and in [9] were 4 and 9, respectively. Further, the Activity result in the data set with Huh-7 is recorded as “Non-Toxic”.

`COc1ccc(C[C@H]2C(=O)N[C@@H](CCCCN)C(=O)N(C)[C@@H](Cc3ccccc3)C(=O)N[C@@H](CCCCN)C(=O)N(C)[C@@H](CO)C(=O)N(C)[C@@H](Cc3ccc(OC)cc3)C(=O)N[C@@H](CCCCN)C(=O)N(C)[C@@H](Cc3ccc(OC)cc3)C(=O)N(C)[C@@H](Cc3ccc(OC)cc3)C(=O)N[C@@H](CCCCN)C(=O)N[C@H](C(N)=O)CSCC(=O)N[C@@H](Cc3ccc(O)cc3)C(=O)N2C)cc1` ({CH2CO}-Y[NMeY](Me)K[NMeF]K[NMeS][NMeY](Me)K[NMeY](Me)[NMeY](Me)KC-NH2; thioether N-12) showed a Ki on Nonstructural protein 3 [1] of 440 nM. Moreover, the IC50 at Nonstructural protein 3 [2] was found to be 620 nM; at Nonstructural protein 3 [4], 250 nM; against Genome polyprotein [5], 1700 nM; at Genome polyprotein [6] it was 3900 nM. This molecule also yielded a Kd on Nonstructural protein 3 [3] of 9 nM. Moreover, the inhibition entry (in data set [10]; on Trypsin (Homo sapiens); in data set [7]) was “inactive” each time. Further, in data set [11], the inhibition entry is “Active”. For the same molecule, the Selectivity Index in data set [8] and in [9] was greater than 10 in each case. Also, the Activity entry in the data set with Huh-7 is given as “Non-Toxic”.

On Nonstructural protein 3 [1], `CC[C@H](C)[C@@H]1NC(=O)CN(C)C(=O)[C@H](Cc2ccc(O)cc2)NC(=O)CSC[C@@H](C(N)=O)NC(=O)[C@@H]2CCCN2C(=O)[C@H]([C@@H](C)CC)NC(=O)[C@H](Cc2ccc(OC)cc2)N(C)C(=O)[C@H](Cc2ccc(OC)cc2)N(C)C(=O)[C@H](CC(N)=O)NC(=O)[C@H](Cc2ccc(O)cc2)NC(=O)[C@H](CCCCN)NC(=O)[C@H](C)NC1=O` ({CH2CO}-Y[Sar]IAKYN[NMeY](Me)[NMeY](Me)IPC-NH2; thioether N-12) displayed a Ki of 20400 nM. The IC50 was 16500 nM on Nonstructural protein 3 [2], 4600 nM on Nonstructural protein 3 [4], no less than 20000 nM on Genome polyprotein [5] and no less than 20000 nM at Genome polyprotein [6]. Moreover, at Nonstructural protein 3 [3], the Kd came to 9 nM. Also, in [7], the inhibition entry was “inactive”.
